Measurements gathered from unrelated publications.
Lines come from different studies, so protocols differ.
Target: MAP kinase-interacting serine/threonine-protein kinase 2 (MKNK2, Homo sapiens, UniProt Q9HBH9)

CC(C)(C)c1nc2c(s1)c1nc(N)ncc1c1ccc(NS(=O)(=O)c3c(F)cccc3F)c(F)c12  remaining activity (enzyme activity; inhibitor; radiometric; 1 µM): 98%
Cc1c[nH]c2nccc(Oc3c(F)cc(Nc4cc(Cl)nc(N)n4)cc3F)c12  remaining binding (cell-free assay; competition with immobilised ligand; 0.1 µM): 90%
Cc1sc(C(=O)NC2COC2)cc1-n1cc(NC(=O)Nc2c(F)cccc2Cl)cn1  remaining activity (enzyme activity; inhibitor; 10 µM): 83.4%
C[C@@H]1CN(c2cc(-c3nn(C)c4ccc(OC5(C)CC5)cc34)ncn2)C[C@H](C)O1  remaining binding (cell-free assay; competition with immobilised ligand; 1 µM): 67%
Cn1c(=O)n(-c2ccc(C(C)(C)C#N)cc2)c2c3cc(-c4cnc5ccccc5c4)ccc3ncc21  remaining activity (enzyme activity; inhibitor; 10 µM): 94%
CSc1cccnc1N1CCN(Cc2nc3ccccc3[nH]2)CC1  remaining binding (cell-free assay; competition with immobilised ligand; 1 µM): 75%
CNC(=O)c1cc(Oc2ccc(NC(=O)Nc3ccc(Cl)c(C(F)(F)F)c3)cc2)ccn1  inhibition (enzyme activity; inhibitor; 0.3 µM): 61%
CC(C)c1ccc(NC(=O)c2cccs2)c(-c2nc3ccccc3[nH]c2=O)c1  activity vs control (enzyme activity; inhibitor; 1 µM): 97%
Cc1ccc(Nc2nccc(N(C)c3ccc4c(C)n(C)nc4c3)n2)cc1S(N)(=O)=O  inhibition (enzyme activity; inhibitor; 0.3 µM): 3%
COc1cc2c(N3CCN(C(=O)Nc4ccc(OC(C)C)cc4)CC3)ncnc2cc1OCCCN1CCCCC1  remaining signal (cell-free assay; 0.5 µM): 99%
CCN(CC)CCNC(=O)c1c(C)[nH]c(/C=C2\C(=O)Nc3ccc(F)cc32)c1C  inhibition (enzyme activity; inhibitor; 10 µM): 6%
Nc1nc(NC2CCCCC2)sc1C(=O)c1ccccc1  remaining activity (enzyme activity; inhibitor; 10 µM): 94%
CO[C@@H](C)c1c(Nc2ccc([C@@H](N(C)C(=O)C3CCS(=O)(=O)CC3)C(F)(F)F)cc2)cnc2cc(Cl)nn12  remaining binding (cell-free assay; competition with immobilised ligand; 1 µM): 85%
CCN(CC)c1ccc(C2=NNC(=O)CC2C)cc1[N+](=O)[O-] (centres unmarked)  remaining activity (enzyme activity; inhibitor; 10 µM): 25%
COc1ccc(COc2ccc(Cc3cnc(N)nc3N)cc2OC)cc1  remaining signal (cell-free assay; 0.5 µM): 90.6%
CC(=O)C1=C(O)C=C2Oc3c(C(N)=O)c(O)cc(O)c3[C@]2(C)C1=O  activity vs control (enzyme activity; inhibitor; radiometric; 10 µM): 0%
COc1cc(/C=C/C(=O)CC(=O)/C=C/c2ccc(O)c(OC)c2)ccc1O  activity vs control (enzyme activity; inhibitor; 1 µM): 129%
FC(F)(F)Oc1cccc(-c2cnc3ccc(-c4ccncc4)nn23)c1  activity vs control (enzyme activity; inhibitor; radiometric; 5 µM): 81%
CN([C@@H]1CCc2c(CC(=O)O)c3ccccc3n2C1)S(=O)(=O)c1ccc(F)cc1  remaining binding (cell-free assay; competition with immobilised ligand; 1 µM): 100%
O=C(Nc1cnn(-c2csc(C(=O)NC3COC3)c2)c1)Nc1c(F)cccc1Cl  remaining activity (enzyme activity; inhibitor; 5 µM): 90.8%
C=CC(=O)Nc1cc(Nc2nccc(Nc3cc(Cl)c(F)cc3C(C)(C)O)n2)c(OC)cc1N1CC[C@@H](N(C)C)C1  inhibition (enzyme activity; inhibitor; 1 µM): 67%
COc1cc(Nc2cnc(C#N)c(O[C@H](C)CN(C)C)n2)ncc1-c1cnn(C)c1  remaining activity (enzyme activity; inhibitor; radiometric; 1 µM): 98%
Nc1nc(Nc2ccccc2)sc1C(=O)c1c(F)cccc1F  remaining activity (enzyme activity; inhibitor; 10 µM): 99%
CS(=O)(=O)N1CCCC(NC(=O)[C@H](CCC2CCCCC2)NC(=O)c2ccc(CNC(=O)c3cnc4ccccn34)cc2)C1 (some centres unmarked)  remaining binding (cell-free assay; competition with immobilised ligand; 0.1 µM): 84%
CSc1nc(C)c(-c2ccnc(Nc3ccc(N4CCOCC4)cc3)c2)[nH]1  inhibition (enzyme activity; inhibitor; 10 µM): 94.9%
O=C1NC(=O)c2cc(Nc3ccc(F)cc3)c(Nc3ccc(F)cc3)cc21  remaining signal (cell-free assay; 0.5 µM): 101%
Cc1ncc(C(=O)Nc2ccc(CN3CCN(C)CC3)c(C(F)(F)F)c2)cc1C#Cc1cnc2cccnn12  inhibition (enzyme activity; inhibitor; 0.123 µM): 51%
O=C(NCc1ncc(C(F)(F)F)cc1Cl)c1ccc2c(c1)C1(CCS(=O)(=O)CC1)[C@@H](C1CC1)N2S(=O)(=O)c1ccc(F)cc1  remaining binding (cell-free assay; competition with immobilised ligand; 1 µM): 76%
Cc1cc(NC(=O)c2cccc3cc(-c4cccc5[nH]nc(N)c45)ccc23)ccc1F  activity vs control (enzyme activity; inhibitor; 0.1 µM): 111%
Clc1ccc(Nc2nnc(Cc3ccncc3)c3ccccc23)cc1  remaining signal (cell-free assay; 0.5 µM): 101%
CC1=C(C#N)[C@@H](c2ccc3[nH]nc(C)c3c2)C(C#N)=C(c2ccc(Cl)cc2)N1  remaining binding (cell-free assay; competition with immobilised ligand; 1 µM): 90.6%
O=C(CSc1nc2nccnc2c(=O)n1CCc1ccccc1)Nc1nccs1  inhibition (enzyme activity; inhibitor; 10 µM): -11%
